# Most compounds without a hit are left out; they make up all but 1.3% or so of the library.
# Diaph act CS – compounds boosting diaphorase resazurin reduction – biochemical, uHTS, resorufin fluorescence, counter-screen for diaphorase-coupled primary assays, primary screen; Diaphorase/resazurin coupled assay, 16 min; stronger effect = higher value; 1 = vehicle wells, 0 = NADH-free wells; activation factor at 20 µM; 190,000 tested, 0.005% active; AID 1229, 2008;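 active means diaphorase activity raised at least twofold by the compound at 20 µM; inactive means activation factor below 2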
#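 test system = bacterial diaphorase enzyme (C. kluyveri) | quantity = enzyme 0.07 U/mL final | reagent = NADH substrate 0.114 mM plus resazurin dye 0.1 mM, final | incubation = 16 min enzyme reaction, ambient temperature | buffer or medium = HEPES pH 7.4 buffer with MgCl2 and Tween 20 | signal = fluorescence of resorufin, 544 nm excitation, 590 nm emission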
# Diaph inh CS – diaphorase inhibitors and chemical oxidizers, primary screen, counter-screen for diaphorase-coupled primary assays, biochemical, uHTS, resorufin fluorescence; diaphorase resazurin-to-resorufin fluorescence, NADH, 16 min; bacterial (C. kluyveri) enzyme, not human; inhibition, % at 20 µM; 190,000 tested, 0.69% active; AID 1217, 2008;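 active means primary screen inhibition at 20 µM above a set limit, cut at about 50% in these data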;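 further: plate controls were DMSO with full reaction for no effect and wells lacking NADH for full effect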
#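 System: Diaphorase enzyme from Clostridium kluyveri | Amount: Enzyme working solution with 0.14 U/mL diaphorase | Benchmarks: No-NADH positive control and DMSO neutral control | Signal: Fluorescence of resorufin formed from resazurin, Ex 544/Em 590 nm | Schedule: 16-min room-temperature incubation before reading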
# PfG6PD inh – PfG6PD enzyme inhibitors, primary screen, biochemical, fluorescence intensity, uHTS. glucose-6-phosphate dehydrogenase-6-phosphogluconolactonase (Plasmodium falciparum 3D7). inhibition, % at 20 µM. PfGluPho enzyme, NADPH resazurin-diaphorase fluorescence. 350,000 tested, 0.78% active;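 active means inhibition reaching at least a set limit at 20 µM in the primary screen, cut at about 59% in these data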;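 further: 0% = DMSO wells with substrate and 100% = DMSO wells lacking glucose-6-phosphate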
# HKDC1 inhibitor – HKDC1 hexokinase inhibitors, primary screen, biochemical, fluorescence, uHTS | inhibition, % at 20 µM | 340,000 tested, 0.16% active | Q2TB90 | recombinant HKDC1, G6PDH/diaphorase resazurin coupled fluorescence;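 active means inhibition above about 35% when tested at 20 µM, limit read from the data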;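 further: plate controls were DMSO wells with enzyme for no effect and DMSO wells lacking enzyme for full effect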
# Target sequence (Q2TB90 whole entry, looked up): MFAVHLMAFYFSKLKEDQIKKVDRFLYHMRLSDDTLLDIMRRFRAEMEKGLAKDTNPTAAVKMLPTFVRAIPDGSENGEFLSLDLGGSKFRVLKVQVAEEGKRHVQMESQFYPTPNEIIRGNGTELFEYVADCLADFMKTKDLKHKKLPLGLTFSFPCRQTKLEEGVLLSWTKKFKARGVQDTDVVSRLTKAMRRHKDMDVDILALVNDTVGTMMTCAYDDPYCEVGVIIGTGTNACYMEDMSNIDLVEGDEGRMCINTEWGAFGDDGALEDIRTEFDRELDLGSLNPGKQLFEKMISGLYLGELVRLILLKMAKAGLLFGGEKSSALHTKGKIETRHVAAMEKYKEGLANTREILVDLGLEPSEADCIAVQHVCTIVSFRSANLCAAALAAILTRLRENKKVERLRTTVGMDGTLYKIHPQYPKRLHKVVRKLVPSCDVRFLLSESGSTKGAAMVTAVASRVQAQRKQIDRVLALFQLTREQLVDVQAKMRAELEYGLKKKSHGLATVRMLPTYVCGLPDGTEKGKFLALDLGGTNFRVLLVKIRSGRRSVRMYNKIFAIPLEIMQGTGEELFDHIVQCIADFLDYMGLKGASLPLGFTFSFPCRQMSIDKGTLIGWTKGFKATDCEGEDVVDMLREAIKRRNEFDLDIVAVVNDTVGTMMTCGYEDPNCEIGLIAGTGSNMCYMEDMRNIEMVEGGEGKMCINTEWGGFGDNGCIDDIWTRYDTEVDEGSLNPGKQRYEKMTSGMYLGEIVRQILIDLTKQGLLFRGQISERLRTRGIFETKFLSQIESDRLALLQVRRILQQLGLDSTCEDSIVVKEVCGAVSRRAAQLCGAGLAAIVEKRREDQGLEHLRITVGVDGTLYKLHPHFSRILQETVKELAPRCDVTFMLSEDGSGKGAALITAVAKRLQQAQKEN
#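 System: Recombinant HKDC1 hexokinase | Amount: HKDC1 at 5 µg/mL | Reagent: Glucose with 1 mM ATP | Doses: Single 20 µM dose | Incubation: Reaction time 90 min, room temperature, protected from light | Signal: Coupled resazurin fluorescence, excitation 525 nm, emission 613 nm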
# G6PDH counter – L. mesenteroides G6PDH inhibitors, counter-screen for G6PDH-coupled screening assays, biochemical, Leuconostoc mesenteroides enzyme; Purified L. mesenteroides G6PDH, diaphorase/resazurin coupled fluorescence, 45 min; inhibition, % at 5 µM; AID 1020, 2008; glucose-6-phosphate dehydrogenase [Leuconostoc mesenteroides]; 200,000 tested, 0.12% active; in the data active means inhibition above about 50%
# PfGluPho conf – PfG6PD inhibitors, hit retest, confirmation, biochemical, fluorescence intensity, single concentration; recombinant PfGluPho, NADPH-diaphorase-resazurin fluorescence; AID 504753, 2011; shares compounds with PfG6PD inh; inhibition, % at 20 µM; 2,400 tested, 34% active;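 active means inhibition of at least 50% at 20 µM in any single replicate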;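 further: 0% = DMSO with substrate and 100% = DMSO lacking glucose-6-phosphate substrate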
# Diaphorase 10uM – diaphorase inhibitors and chemical oxidizers, confirmation, counter-screen for P. falciparum G6PD inhibitor project, biochemical, fluorescence intensity, 10 µM NADPH; shares compounds with PfG6PD inh; diaphorase-coupled resazurin reduction, NADPH 10 uM; inhibition, % at 20 µM; 820 tested, 39% active; AID 504862, 2011;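 active means average inhibition reaching 50% or more with the compound at 20 µM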;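 further: resorufin red fluorescence formed as diaphorase reduces resazurin using NADPH; 0% = DMSO with enzyme and 100% = DMSO without enzyme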
# Diaph ctr 30uM – diaphorase inhibitors and chemical oxidizers, confirmation, counter-screen for P. falciparum G6PD inhibitor project, biochemical, fluorescence intensity, 30 µM NADPH. shares compounds with PfG6PD inh. Diaphorase/resazurin coupled assay, resorufin fluorescence. inhibition, % at 20 µM. 820 tested, 29% active. AID 504863, 2011;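 active means inhibition averaging 50% or more, tested at 20 µM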;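 further: 0% = DMSO with enzyme and 100% = DMSO wells lacking diaphorase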
# The depositor's hits bear a star; . = no result given.
SMILES,Diaph act CS,Diaph inh CS,PfG6PD inh,HKDC1 inhibitor,G6PDH counter,PfGluPho conf,others
O=C(CCSCCC(=O)NN=Cc1ccccc1)NN=Cc1ccccc1,.,.,72*,4,.,55*,Diaphorase 10uM=49;Diaph ctr 30uM=45
CN(C)c1ccc(C=c2c3ccccc3n3c2c2ccccc2[n+]3C)cc1,.,.,89*,25,.,88*,Diaphorase 10uM=-20;Diaph ctr 30uM=-1
CCCOc1ccc2oc(=O)c3c(c2c1)CCCN3C(=O)CN(C)Cc1ccccc1,0.8,20,78*,2,4,39,
CC(=O)N1CCN(c2cc(-c3ccccc3)nc3cc(-c4cccc(Cl)c4)nn23)CC1,.,.,26,.,.,.,
Cc1ccc(S(=O)(=O)CCC(=O)OCC(=O)NC(C)c2ccccc2)cc1 (stereo not drawn),.,.,-11,1,.,.,
Cc1cccc(C(=O)Nc2nnc(S(=O)(=O)N3CCOCC3)s2)c1,.,.,68*,-3,.,61*,Diaphorase 10uM=48;Diaph ctr 30uM=41
CCOC(=O)c1c(C)oc2c1c(C=NCc1ccccn1)c(O)c1ccccc12,0.4,64*,68*,22,-52,40,
CCOC(=O)c1c(NC(=O)C2CCCO2)sc(C(=O)OC(C)(C)C)c1C (stereo not drawn),0.9,12,63*,-5,0,12,
CC(Cc1ccc(O)c(O)c1)C(C)Cc1ccc(O)c(O)c1 (stereo not drawn),.,.,84*,6,.,61*,Diaphorase 10uM=0;Diaph ctr 30uM=3
Cc1ccc(NC(=O)c2ccc3c(c2)N(CC(=O)NC(C)C)C(=O)C(C)(C)O3)cc1,.,.,-8,6,.,.,
Nc1cc2nc[nH]c2cc1N,0.4,61*,60*,7,10,-10,
C=CCc1cccc2cc(C(=O)Nc3ccc(F)cc3)c(=O)oc12,1,2,-4,-7,1,.,
CC(C)(C)OC(=O)N1CCC[C@H]1C(=O)Nc1ccc(S(=O)(=O)C(F)F)cc1,.,.,-2,3,.,.,
Oc1ccc(N2CCN(c3nc(-c4cccs4)nc4ccccc34)CC2)cc1,.,.,60*,9,.,6,
Cn1c(N)c(C(=O)COC(=O)c2ccccc2C(=O)c2ccc(Cl)c([N+](=O)[O-])c2)c(=O)n(C)c1=O,.,.,2,8,.,.,
CCc1ccc(S(=O)(=O)/N=C2\C=C(NS(=O)(=O)c3ccccc3)C(=O)c3ccccc32)cc1,.,.,24,28,.,.,
COc1ccccc1C(=O)NNC(=O)C1CCCO1 (stereo not drawn),.,.,-8,-7,.,.,
CC(C)c1ccccc1OCCNC(=S)NC(=O)c1cccnc1,0.8,20,67*,1,-1,21,
CN(C)c1ccc(/C=N/NC(=O)COc2ccccc2)cc1,0.9,8,3,1,-6,.,
CN(C(=O)c1cccc(Br)c1)C1CCS(=O)(=O)C1 (stereo not drawn),.,.,1,-4,.,.,
CCC(C)(C)NC(=O)C(c1ccc(C)cc1)N(Cc1cccs1)C(=O)c1ccc2c(c1)OCCO2 (stereo not drawn),0.8,16,62*,-8,6,-29,
COCCCn1c(=O)c2ccccc2n(CC(=O)NC2CCCCC2)c1=O,.,.,1,-7,.,.,
CC(=O)Nc1cc([N+](=O)[O-])ccc1OCc1ccccc1,.,.,72*,0,.,50*,Diaphorase 10uM=45;Diaph ctr 30uM=37
NC(=O)c1c(/N=C/c2cccs2)sc2c1CCCC2,.,.,24,4,.,.,
C/C(COc1ccccc1)=N\NC(=O)c1nnn(-c2nonc2N)c1CSc1ccc(C)cc1,.,.,1,.,.,.,
SMILES,Diaph act CS,Diaph inh CS,PfG6PD inh,HKDC1 inhibitor,G6PDH counter,PfGluPho conf,others
CC(C)C(=O)Nc1cc(S(=O)(=O)N2CCOCC2)ccc1N1CCCCC1,.,.,61*,-10,.,-14,
CC(=O)OC1(C(C)=O)CCC2C3CC(Cl)C4=CC(=O)CCC4(C)C3CCC21C (stereo not drawn),.,.,2,-5,.,.,
O=C(Nc1cc(S(=O)(=O)N2CCOCC2)ccc1N1CCCC1)c1ccc(Cl)cc1,.,.,60*,-6,.,45,
COc1cccc(/C=N/NC(=O)CNC(=O)C(c2ccccc2)c2ccccc2)c1O,.,.,-38,-10,.,.,
Cc1cc(C)c2c(=O)n(CC(=O)Nc3cccc(Cl)c3C)sc2n1,.,.,106*,-1,.,85*,Diaphorase 10uM=-13;Diaph ctr 30uM=-4
CC(=O)n1cc(CO)c2ccccc21,.,.,15,-7,.,.,
O=C(/C=C/c1ccco1)Nc1nc(-c2ccccc2)cs1,0.8,24,12,-3,6,.,
COCCn1c(C)cc(C(=O)CSc2nc(C)c(C)c(C)n2)c1C,1,-2,32,-4,0,.,
COc1ccc2c(c1)-c1ccccc1S(=O)(=O)N2C,0.9,13,60*,5,6,30,
CNS(=O)(=O)c1ccc2nc(NC(=O)c3ccc(N4C(=O)CCC4=O)cc3)sc2c1,0.9,12,64*,0,-4,41,
Cc1nnc(Sc2cc(NCCO)c([N+](=O)[O-])c3nonc23)s1,0.6,40,86*,10,12,68*,Diaphorase 10uM=-1;Diaph ctr 30uM=20
Cc1ccc(Cc2c(-c3ccc(C#N)cc3)nc3ccc(Br)cn23)cc1,.,.,15,.,.,.,
O=c1[nH]c2cc3c(cc2cc1CN(Cc1ccccc1)Cc1nnnn1Cc1ccco1)OCCO3,0.6,40,76*,21,7,-6,
COC(=O)Nc1ccc(SCC(=O)c2cccc([N+](=O)[O-])c2)cc1,.,.,42,-1,.,.,
Brc1cc2[nH]cnc2c2ccccc12,0.6,38,59*,21,-27,50*,Diaphorase 10uM=29;Diaph ctr 30uM=28
CC(C)(C)c1ccc(C(=O)Nc2sc3c(c2C(=O)O)CCC3)cc1,0.5,48,76*,23,11,59*,Diaphorase 10uM=34;Diaph ctr 30uM=15
CCn1c([N+](=O)[O-])nc2c1c(=O)[nH]c(=O)n2C,1,-4,67*,2,15,52*,Diaphorase 10uM=37;Diaph ctr 30uM=32
O=C(/C=C/c1cccs1)N1CCN(c2ccc(O)cc2)CC1,0.8,20,64*,-2,2,36,
Cc1cccnc1Nc1nc(-c2ccccc2)cs1,.,.,23,3,.,.,

# Screening results: PubChem, Sanford-Burnham Center for Chemical Genomics
